# Results published in ChEMBL document CHEMBL4393654, “Discovery and Early Clinical Development of an Inhibitor of 5-Lipoxygenase Activating Protein (AZD5718) for Treatment of Coronary Artery Disease” (J Med Chem, 2019).
# Legend:
# [1] = Aqueous solubility of the compound in pH 7.4 phosphate buffer measured after 24 hrs by LC-MS/MS-based shake flask method; assay type: physicochemical
# Cytochrome P450 3A4 = Cytochrome P450 3A4 (Homo sapiens, UniProt P08684); experiment: Inhibition of recombinant human CYP3A4 expressed in Escherichia coli using BFC as substrate by fluorescence assay; assay type: ADME
# Cytochrome P450 2D6 = Cytochrome P450 2D6 (Homo sapiens, UniProt P10635); experiment: Inhibition of recombinant human CYP2D6 expressed in Escherichia coli using MAMC as substrate by fluorescence assay; assay type: ADME
# [2] = Passive apparent permeability across apical to basolateral side in human Caco2 cells at pH 6.5; assay type: ADME, cell-based; settings: Caco-2, pH 6.5
# Method in brief: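 Passive permeability across Caco-2 monolayers, measured in the A to B direction at pH 6.5.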
# Cytochrome P450 2C8 = molecular target: T1, Cytochrome P450 2C8 (Homo sapiens, UniProt P10632); experiment: Inhibition of recombinant human CYP2C8 expressed in Escherichia coli using luciferin-ME as substrate by fluorescence assay; assay type: ADME
# T1 sequence (P10632 whole entry): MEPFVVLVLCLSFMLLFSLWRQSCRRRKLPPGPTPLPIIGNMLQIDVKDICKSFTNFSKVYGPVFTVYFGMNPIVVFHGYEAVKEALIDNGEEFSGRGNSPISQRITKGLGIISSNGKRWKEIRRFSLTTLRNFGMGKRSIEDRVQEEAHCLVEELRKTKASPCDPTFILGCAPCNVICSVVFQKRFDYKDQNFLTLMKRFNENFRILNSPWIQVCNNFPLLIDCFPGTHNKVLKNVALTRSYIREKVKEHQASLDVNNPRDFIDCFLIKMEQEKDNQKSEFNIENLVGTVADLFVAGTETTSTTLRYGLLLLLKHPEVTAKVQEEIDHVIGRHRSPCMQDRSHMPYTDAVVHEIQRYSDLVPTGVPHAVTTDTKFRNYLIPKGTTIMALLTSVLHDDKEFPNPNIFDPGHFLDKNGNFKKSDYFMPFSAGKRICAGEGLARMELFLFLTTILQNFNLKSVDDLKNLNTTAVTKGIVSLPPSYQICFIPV
# [3] = Octanol-phosphate buffer partition co-efficient, log D of the compound at pH 7.4 after 2 hrs by LC-MS/MS-based shake flask method; assay type: physicochemical
# Method in brief: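 Distribution between octanol and water at pH 7.4.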
# [4] = Mutagenicity in Salmonella typhimurium TA98 in absence of rat S9 fraction by Ames test; assay type: toxicity; settings: salmonella enterica subsp. enterica serovar typhimurium
# Method in brief: (§1)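 Ames bacterial mutagenicity test in S. typhimurium TA98 and TA100. Run with and without metabolic activation by rat S9 fraction.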
# [5] = Intrinsic clearance in rat hepatocytes assessed per million cells at 1 uM measured after 2 to 60 mins by LC-MS/MS analysis; assay type: ADME, cell-based, Hepatocyte; settings: read-out: CLH
# Method in brief: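 Rat hepatocyte incubation of the compound; intrinsic clearance measured after incubation.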
# [6] = molecular target: T2, Aryl hydrocarbon receptor (Homo sapiens, UniProt P35869); experiment: Agonist activity at AhR in human HepG2 cells assessed as induction of CYP1A1 activity at 0.001 to 30 uM measured after 24 hrs by immunocytochemistry analysis; assay type: ADME, cell-based; settings: hepg2, 24 h
# T2 sequence (P35869 whole entry): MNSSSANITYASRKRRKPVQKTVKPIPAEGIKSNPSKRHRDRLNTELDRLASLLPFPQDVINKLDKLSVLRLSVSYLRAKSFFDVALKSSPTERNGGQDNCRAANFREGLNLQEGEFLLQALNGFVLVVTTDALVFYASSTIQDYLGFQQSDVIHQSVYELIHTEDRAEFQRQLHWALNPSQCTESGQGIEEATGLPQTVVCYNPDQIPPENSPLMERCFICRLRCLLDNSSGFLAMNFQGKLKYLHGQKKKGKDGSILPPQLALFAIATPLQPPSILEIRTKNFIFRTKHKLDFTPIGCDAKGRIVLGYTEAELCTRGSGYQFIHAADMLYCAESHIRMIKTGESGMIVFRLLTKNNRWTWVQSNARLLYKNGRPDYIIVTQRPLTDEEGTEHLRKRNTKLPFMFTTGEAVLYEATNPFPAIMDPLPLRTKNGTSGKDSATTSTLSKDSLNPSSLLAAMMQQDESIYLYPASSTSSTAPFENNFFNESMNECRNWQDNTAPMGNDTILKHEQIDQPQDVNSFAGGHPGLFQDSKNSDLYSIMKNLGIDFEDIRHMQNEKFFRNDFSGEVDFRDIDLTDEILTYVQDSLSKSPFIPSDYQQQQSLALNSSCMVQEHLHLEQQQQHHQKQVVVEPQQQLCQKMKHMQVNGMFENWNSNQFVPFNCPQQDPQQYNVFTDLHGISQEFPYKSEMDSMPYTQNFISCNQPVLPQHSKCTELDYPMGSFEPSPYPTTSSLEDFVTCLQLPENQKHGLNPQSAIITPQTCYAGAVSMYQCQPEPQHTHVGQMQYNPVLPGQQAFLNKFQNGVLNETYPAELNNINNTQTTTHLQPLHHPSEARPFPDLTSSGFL
# [7] = Cardiotoxicity in anesthetized Beagle dog assessed as effect on cardiac contractility administered for 2 days as 45 mins iv infusion followed by compound washout and subsequent adrenaline dosing for 2 days as 10 mins iv infusion; assay type: toxicity, organism-based, Canis lupus familiaris; settings: in vivo
# [8] = Mutagenicity in Salmonella typhimurium TA98 in presence of rat S9 fraction by Ames test; assay type: toxicity, subcellular; settings: salmonella enterica subsp. enterica serovar typhimurium; method in brief: as §1
# [9] = molecular target: Voltage-gated inwardly rectifying potassium channel KCNH2 (Homo sapiens, UniProt Q12809); experiment: Inhibition of human ERG by Ion-work assay
# [10] = Mutagenicity in Salmonella typhimurium TA100 in presence of rat S9 fraction by Ames test; assay type: toxicity, subcellular; settings: salmonella enterica subsp. enterica serovar typhimurium; method in brief: as §1
# [11] = molecular target: T3, Potassium voltage-gated channel subfamily KQT member 1 (Homo sapiens, UniProt P51787); experiment: Inhibition of human Kv7.1 by Ion-work electrophysiology assay
# T3 sequence (P51787 whole entry): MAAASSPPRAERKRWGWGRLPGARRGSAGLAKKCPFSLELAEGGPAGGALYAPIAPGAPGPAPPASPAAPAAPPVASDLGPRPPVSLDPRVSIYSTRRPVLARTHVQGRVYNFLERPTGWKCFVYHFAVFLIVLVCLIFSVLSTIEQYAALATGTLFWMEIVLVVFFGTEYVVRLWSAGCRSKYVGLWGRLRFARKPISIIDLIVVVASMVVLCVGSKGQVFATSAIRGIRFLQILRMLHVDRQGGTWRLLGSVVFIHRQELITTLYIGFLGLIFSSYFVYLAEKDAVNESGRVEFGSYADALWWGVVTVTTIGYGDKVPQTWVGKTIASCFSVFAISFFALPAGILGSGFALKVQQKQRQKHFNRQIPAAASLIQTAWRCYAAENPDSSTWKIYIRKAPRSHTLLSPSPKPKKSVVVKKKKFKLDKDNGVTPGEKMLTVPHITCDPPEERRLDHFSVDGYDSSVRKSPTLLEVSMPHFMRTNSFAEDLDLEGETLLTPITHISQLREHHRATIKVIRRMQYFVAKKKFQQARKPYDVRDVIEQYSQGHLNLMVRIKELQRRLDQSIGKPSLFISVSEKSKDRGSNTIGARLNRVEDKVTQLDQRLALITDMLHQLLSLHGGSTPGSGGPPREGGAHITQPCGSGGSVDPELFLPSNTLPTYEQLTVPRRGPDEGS
# Cytochrome P450 2D6, sequence (P10635 whole entry): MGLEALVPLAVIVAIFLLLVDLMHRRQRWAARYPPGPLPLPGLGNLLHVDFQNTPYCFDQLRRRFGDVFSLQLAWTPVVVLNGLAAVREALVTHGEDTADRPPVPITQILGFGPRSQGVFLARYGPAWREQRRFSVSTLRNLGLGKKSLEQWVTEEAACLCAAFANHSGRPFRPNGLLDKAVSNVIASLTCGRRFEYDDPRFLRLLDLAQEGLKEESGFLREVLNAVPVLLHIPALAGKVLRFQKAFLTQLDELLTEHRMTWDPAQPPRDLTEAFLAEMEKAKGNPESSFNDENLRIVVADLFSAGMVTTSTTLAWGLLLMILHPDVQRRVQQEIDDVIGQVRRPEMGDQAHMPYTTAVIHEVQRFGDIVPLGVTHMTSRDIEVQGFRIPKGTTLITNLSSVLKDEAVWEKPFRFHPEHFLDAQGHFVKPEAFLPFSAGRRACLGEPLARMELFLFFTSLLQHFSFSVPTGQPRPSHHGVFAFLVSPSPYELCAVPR
# Cytochrome P450 3A4, sequence (P08684 whole entry): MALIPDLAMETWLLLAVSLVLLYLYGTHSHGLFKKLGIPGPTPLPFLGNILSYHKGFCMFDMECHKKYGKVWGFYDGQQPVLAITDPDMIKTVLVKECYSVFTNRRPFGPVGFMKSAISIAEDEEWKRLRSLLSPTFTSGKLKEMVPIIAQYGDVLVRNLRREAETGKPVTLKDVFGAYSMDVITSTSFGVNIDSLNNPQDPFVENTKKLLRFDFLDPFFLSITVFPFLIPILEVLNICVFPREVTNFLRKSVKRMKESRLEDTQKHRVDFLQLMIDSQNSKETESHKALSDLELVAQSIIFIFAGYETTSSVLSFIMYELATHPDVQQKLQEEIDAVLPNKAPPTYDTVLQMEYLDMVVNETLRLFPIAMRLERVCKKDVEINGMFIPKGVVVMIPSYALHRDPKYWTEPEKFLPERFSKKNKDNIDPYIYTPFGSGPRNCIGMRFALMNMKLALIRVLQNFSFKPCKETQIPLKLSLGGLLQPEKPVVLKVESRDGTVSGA
# Voltage-gated inwardly rectifying potassium channel KCNH2, sequence (Q12809 whole entry): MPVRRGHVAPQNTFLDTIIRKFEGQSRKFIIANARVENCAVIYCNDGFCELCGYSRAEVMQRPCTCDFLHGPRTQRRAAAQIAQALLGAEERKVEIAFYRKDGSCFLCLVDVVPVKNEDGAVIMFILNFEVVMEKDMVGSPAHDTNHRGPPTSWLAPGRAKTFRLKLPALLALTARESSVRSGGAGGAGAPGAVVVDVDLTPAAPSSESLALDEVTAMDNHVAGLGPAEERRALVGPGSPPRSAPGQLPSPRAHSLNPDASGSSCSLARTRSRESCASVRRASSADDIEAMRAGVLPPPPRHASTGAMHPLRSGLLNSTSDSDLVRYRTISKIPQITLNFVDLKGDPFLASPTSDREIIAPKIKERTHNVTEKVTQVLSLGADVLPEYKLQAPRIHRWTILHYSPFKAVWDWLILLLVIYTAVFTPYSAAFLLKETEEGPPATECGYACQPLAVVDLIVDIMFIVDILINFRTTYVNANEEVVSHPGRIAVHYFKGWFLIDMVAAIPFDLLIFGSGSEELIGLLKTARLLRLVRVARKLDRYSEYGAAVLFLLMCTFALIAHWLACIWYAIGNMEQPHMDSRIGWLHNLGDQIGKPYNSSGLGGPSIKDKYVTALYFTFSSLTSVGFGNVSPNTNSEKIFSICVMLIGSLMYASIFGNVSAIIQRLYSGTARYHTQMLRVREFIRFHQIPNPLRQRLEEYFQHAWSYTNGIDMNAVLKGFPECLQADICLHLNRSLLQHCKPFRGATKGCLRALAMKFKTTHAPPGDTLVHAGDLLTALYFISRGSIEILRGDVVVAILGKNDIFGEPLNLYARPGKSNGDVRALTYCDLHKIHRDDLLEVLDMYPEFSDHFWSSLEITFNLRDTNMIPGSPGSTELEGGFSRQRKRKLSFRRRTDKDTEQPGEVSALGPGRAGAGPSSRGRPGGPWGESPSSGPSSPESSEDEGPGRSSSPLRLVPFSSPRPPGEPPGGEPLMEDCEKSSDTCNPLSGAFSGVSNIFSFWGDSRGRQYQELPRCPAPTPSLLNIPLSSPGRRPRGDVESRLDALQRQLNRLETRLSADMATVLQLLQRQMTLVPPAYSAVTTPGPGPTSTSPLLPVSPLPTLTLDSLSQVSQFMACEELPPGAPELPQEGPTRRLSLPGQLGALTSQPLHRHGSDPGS
solubility thermodynamic at 24 h [1],IC50 (Cytochrome P450 3A4),IC50 (Cytochrome P450 2D6),Papp A→B [2],IC50 (Cytochrome P450 2C8),logD at 2 h [3],hepatocyte CLint at 1 µM [5],Activity [6],IC50 [11],SMILES,Activity [4],Activity [7],Activity [8],IC50 [9],Activity [10]
79.7 µM,> 20 µM,> 20 µM,9 ×10⁻⁶ cm/s,> 20 µM,3.4,9.7 µL/min/1e6 cells,Not Active,> 33 µM,Cc1cc(-c2ccc(C(=O)[C@@H]3CCCC[C@H]3C(=O)Nc3cnn(C)c3S(N)(=O)=O)cc2)[nH]n1,Non-Toxic,Non-Toxic,Non-Toxic,> 33 µM,Non-Toxic
208 µM,> 20 µM,> 20 µM,14.7 ×10⁻⁶ cm/s,> 20 µM,3.3,19.5 µL/min/1e6 cells,Not Active,> 33 µM,Cc1cc(-c2ccc(C(=O)[C@@H]3CCCC[C@H]3C(=O)Nc3cnn(C)c3C(=O)NOC(C)(C)C)cc2)[nH]n1,Non-Toxic,Toxic,Non-Toxic,> 33 µM,Non-Toxic
104 µM,> 20 µM,> 20 µM,3.7 ×10⁻⁶ cm/s,> 20 µM,2.9,13.8 µL/min/1e6 cells,Not Active,> 33 µM,Cc1cc(-c2ccc(C(=O)[C@@H]3CCCC[C@H]3C(=O)Nc3cnn4c3C(=O)NCC4)cc2)[nH]n1,Non-Toxic,Non-Toxic,Non-Toxic,> 33 µM,Non-Toxic
